Compound activity: PubChem BioAssay, several laboratories
Lung fibro prol: antiproliferative effect on LL 47 fibroblasts – human, LL 47 cells, CellTiter-Glo luminescence, primary screen; LL 47 human lung fibroblast viability, ATP luminescence; active compounds read low; viability, % at 10 µM; 1.1% of 85,000 active; AID 719, 2007;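 active = viability at or below 50% in the single dose screen; inactive = viability above 50%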;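 note: compound exposure lasted 72 h before the ATP readout; 100% = median luminescence of untreated cell-only wells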
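Test system: LL 47 human lung fibroblasts; Quantity: 1,150 cells/well; Buffer or medium: IMEM plus 15% FBS; Dosing: tenfold compound dosing solution, DMSO at 0.1%; Timing: overnight cell rest, 72 h compound treatment at 37 °C; Detection: ATP-based CellTiter-Glo luminescent readout; Read-out basis: viability percentage against median untreated-cell control; Controls: cell-only wells, no compound.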
HUVEC inhibit: inhibitors of HUVEC proliferation, primary screen, cell-based, 384-well; CellTiter-Glo luminescence, 72 h; active compounds read low; viability, % at 10 µM (by protocol); 1.1% of 86,000 active;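 active = viability at or below 30%; inactive = viability above 30%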;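 note: 100% = median luminescence of DMSO-only cell control wells on each plate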
H69AR inhibit: proliferation blockers of H69AR lung cancer cells, primary screen, cell-based, human, 86K library. H69AR lung tumor viability, ATP luminescence, 72 h; active compounds read low. viability, % at 10 µM. 6% of 85,000 active;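 active = viability at or below 40%; inactive = viability above 40%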;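 note: multidrug resistant small cell line overexpressing MRP-1 efflux transporter; 100% = mean luminescence of untreated control wells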
Jurkat viability: cytotoxicity toward Jurkat T cells, primary screen, cytotoxicity control, cell-based, Jurkat E6.1, 60K MLSMR library; AID 463, 2006; inhibition, % at 4 µM; Jurkat E6.1 viability, ATP luminescence, 48 h; 1.2% of 56,000 active;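 active = inhibition above the mean inhibition of all tested compounds plus 3 SD, cut at about 28% in these data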
Active calls of the source: *; x = no result shown. Rows were chosen to be rich in hits. Some 6.4% of all compounds tested hit in one or more screens of this group.

SMILES	Lung fibro prol	HUVEC inhibit	H69AR inhibit	Jurkat viability
Cc1cc(N)n2ncc(-c3cccc(Br)c3)c2n1	66	46	26*	1
CCc1nc2ccccc2c(C(=O)OCC(=O)Nc2cccc(S(=O)(=O)N3CCOCC3)c2)c1C	76	57	22*	x
COc1ccc(-c2nnc(SCc3nnc(-c4ccccc4)o3)n2-c2ccccc2)cc1	85	42	2.6*	-6
Nc1nc(CN2CCN(c3ccccc3)CC2)nc(N2CCCc3ccccc32)n1	99	80	x	3
Cc1cc(C)nc(NC2=NCCN2C(=O)Nc2ccc(Cl)c(Cl)c2)n1	85	65	22*	6
CCn1c(SCC(=O)c2ccc(Cl)cc2)nnc1-c1cccs1	100	88	89	x
Cc1ccc(-c2csc3ncnc(Sc4nnc(CN5CCCCCC5=O)o4)c23)cc1	31*	61	-0.2*	71*
CN1CC(c2ccccc2)C2(SC(=S)N(Cc3ccco3)C2=O)C12C(=O)Nc1ccccc12 (configuration not stated)	93	50	1.6*	x
CC(C)c1cc(C(=O)O)n(-c2ccccc2)n1	105	97	97	x
Cc1cc(C)n(-c2nc(Nc3ccccc3)nc(-n3nc(C)cc3C)n2)n1	99	90	97	0
c1ccc(COc2ccc(OCCCNC3CCCC3)cc2)cc1	76	59	40*	x
CCSc1nnc(NC(=O)C(C)(C(F)(F)F)C(F)(F)F)s1	100	84	88	x
O=C(O)c1ccccc1C(=O)N1CCN(c2cccc(Cl)c2)CC1	98	83	93	-11
CCCC1C2CN(C(C)C)CC=C2C(C#N)=C(N)C1(C#N)C#N (configuration not stated)	97	94	21*	-2
C=CCN=C(NC#N)SCC(=O)c1cccc(OC)c1	92	96	35*	-7
COc1ccccc1NS(=O)(=O)c1ccc(NC(C)=O)cc1	105	96	95	-3
CCN(CC)S(=O)(=O)c1ccc(C)c(C)c1	100	90	82	x
CCc1ccc2[nH]c(=O)c(C(c3nnnn3CC3CCCO3)N3CCN4CCCC4C3)cc2c1 (configuration not stated)	101	87	87	3
CCOC(=O)c1sc(NC(=O)CSc2nnnn2-c2ccc(C)cc2C)nc1C	100	25*	84	4
CCN(CC)c1nc2ccccc2c(N)c1-c1ccccc1	92	78	39*	x
CCOc1ccc2nc(NC(=O)C3CCN(c4cnccn4)CC3)sc2c1	99	91	34*	2
CCSC1=C(C#N)C(c2cccs2)C(C(=O)OC)=C(C)N1 (configuration not stated)	90	92	69	x
Cc1ncc(S(=O)(=O)c2ccc(Cl)cc2)c(-c2ccccc2)n1	86	75	80	x
CC1=NOC(=O)/C1=C\c1ccc(-c2cccc(Cl)c2)o1	8.0*	42	1.1*	x
COc1ccc2[nH]c3nc(SC(C)C)nnc3c2c1	119	93	92	6
SMILES	Lung fibro prol	HUVEC inhibit	H69AR inhibit	Jurkat viability
CCC(Sc1nc2cc3c(cc2c(=O)n1Cc1ccco1)OCO3)C(=O)Nc1cccc(OC)c1 (configuration not stated)	36*	4.1*	11*	x
Cc1ccnc(NC(=O)c2c(O)c3ccccc3n(C)c2=O)c1	76	131	5.7*	6
Cc1nc2ccccc2n1CCc1nc2c3ccccc3nc(SCC#N)n2n1	77	28*	22*	x
CCOC(=O)CSc1nnc(CNC(=O)c2ccc(OC)c(OC)c2)n1C	100	102	96	2
COC(=O)Nc1sc2c(c1C(=O)NCc1ccco1)CCC2	82	76	39*	-3
COc1ccc(-c2nnc(NC(=O)c3ccc(S(=O)(=O)N4CCCc5ccccc54)cc3)o2)cc1	63	3.0*	17*	-2
Cc1ccc(C(=O)C(NC(=O)c2ccco2)Nc2sc3c(c2C(N)=O)CCCC3)cc1 (configuration not stated)	81	82	99	x
C[N+]1=C2CCCCCN2C(O)(c2ccccc2)C1 (configuration not stated)	92	96	96	-3
CCOc1cc(C(=O)Nc2cc(C)on2)cc(OCC)c1OCC	102	102	81	2
c1ccc(-c2nc(N3CCCCCC3)c3ccccc3n2)nc1	37*	58	7.6*	72*
Cc1ccc(/C=N/NC(=O)CC2N=C(Cc3ccccc3)NNC2=O)cc1 (configuration not stated)	98	91	92	x
CS(=O)(=O)N1CCN(c2nc3ccccc3s2)CC1	x	102	106	6
C=CCOc1ccc(C2OC34CCCCC3C(C#N)(C#N)C2(C#N)C(=N)O4)cc1 (configuration not stated)	89	77	13*	x
CN(C)c1ccc(NC(=O)CN2CCN(S(=O)(=O)c3cc(Cl)ccc3Cl)CC2)cc1	x	x	x	-7
Cc1ccc(NC(=O)c2ccc(-c3nn(C)c(=O)c4ccccc34)cc2)cc1	106	67	35*	x
COC(=O)c1c(NC(=O)CN2CCN(Cc3ccc4c(c3)OCO4)CC2)sc(C)c1C	84	62	1.9*	12
Cc1ccc(COn2c(-c3ccc(Cl)cc3Cl)nc3ncccc32)cc1	92	83	39*	x
CCc1nnc(NC(=O)CSc2nnc(-c3ccccc3NC(=O)c3ccccc3)o2)s1	59	87	30*	0
c1ccc(-n2cnc3cc(NCc4cccs4)ccc32)cc1	61	73	23*	x
CCN(CC)CCOc1ccc2c(c1)C(=NO)c1cc(OCCN(CC)CC)ccc1-2	3.0*	12*	50	x
COc1cccc(NC(=O)Nc2nnc(-c3ccccc3SCc3ccccc3)s2)c1	66	79	17*	x
CCCc1nc(SCC(=O)Nc2cc(C)on2)c2ccccc2n1	84	84	32*	0
Brc1ccc(-c2csc(NNC3=NCCCCC3)n2)cc1	48*	83	41	x
COc1cc(C(=O)Nc2nccs2)ccc1OCc1c(C)noc1C	99	97	84	2
Cc1nc2ccccc2n1CCc1nc2c3ccccc3nc(SCC(=O)NCc3ccco3)n2n1	10*	79	21*	1
Cc1ccc(NC(=O)c2ccc(-c3nn(C)c(=O)c4ccccc34)cc2)c(C)c1	97	100	77	x
CCc1ccc(N(CC(=O)Nc2nc3ccc(C)cc3s2)S(=O)(=O)c2c(C)noc2C)cc1	98	50	3.3*	x
CCC1CCCCN1C(=O)CSc1nnc(CNC(=O)COc2ccc(Cl)cc2)o1 (configuration not stated)	95	102	96	x
CC1(C(=O)NCc2cccnc2)CCC(=O)N1Cc1cccs1 (configuration not stated)	113	107	96	2
COc1cccc(C(=O)Nc2nnc(-c3ccc(Cl)cc3)o2)c1	x	x	x	-3
